Measured values pooled from the literature.
Lines come from different studies, so protocols differ.
Target: Cytochrome P450 2D6 (CYP2D6, Homo sapiens, UniProt P10635)

SMILES | test | test system | conditions | endpoint | value
O=C(N[C@H](Cc1c[nH]c2ccccc12)C(=O)Nc1ccncc1)c1ccc(-c2cc(F)ccc2F)cc1F | enzyme activity, inhibitor | human, liver microsomes | 1 µM | inhibition | 47%
CC1(CO)C(O[C@@H]2O[C@H](C(=O)O)[C@@H](O)[C@H](O)[C@H]2O)CC[C@@]2(C)C1CC[C@]1(C)C2CC=C2[C@H]3CC(C)(C)[C@H](O)[C@@H](O)[C@]3(CO)[C@H](O)C[C@]21C (some centres unmarked) | enzyme activity, inhibitor, mass spectrometry | human, liver microsomes |  | IC50 | > 90 µg/mL
Cc1ccc(C(=O)N2CCOC[C@H]2Cc2cccc(-n3nccn3)c2)c(-n2nccn2)c1 | enzyme activity, inhibitor | human, liver microsomes | 100 µM | inhibition | 33%
CC(=O)c1cccc(OCc2cc(C(=O)N(C)[C@@H](C)c3ccccn3)no2)c1 | enzyme activity, inhibitor | human, liver microsomes |  | IC50 | > 30 µM
COCCc1ccc(OCC(O)CNC(C)C)cc1 (centres unmarked) |  | human, plasma | oral, 100 mg, single dose, healthy volunteers | AUC(0-inf) | 770 ng·h/mL
Nc1ccc(S(=O)(=O)Nc2ccnn2-c2ccccc2)cc1 | enzyme activity, inhibitor | human, liver microsomes | 10 µM | inhibition | -23%
CCN(Cc1cnc2nc(N)nc(N)c2n1)c1ccc(C(=O)N2CCC(C(=O)OC)CC2)cc1 | enzyme activity, inhibitor, luciferase |  | 10 µM | inhibition | -20%
CCc1cc(/C(C)=N/OCc2ccc(C3CCCCC3)c(C(F)(F)F)c2)ccc1CN1CC(C(=O)O)C1 | enzyme activity, inhibitor | human, liver microsomes | 200 µM, 20 min | inhibition | 17.4%
Nc1nc(N)c2nc(CNc3cccc4ccccc34)cnc2n1 | enzyme activity, inhibitor, luciferase |  | 10 µM | inhibition | 102%
C=C[C@H]1C[N@@]2CC[C@H]1C[C@@H]2[C@@H](O)c1ccnc2ccc(OC)cc12 | enzyme activity, inhibitor | human, liver microsomes | 1 µM | inhibition | 80.8%
C[C@H]1C[C@@H](N2C(=N)N[C@](C)(c3cccc(NC(=O)c4cccc(C#N)c4)c3Cl)CC2=O)CCO1 | enzyme activity, inhibitor | human, liver microsomes | 20 µM, 15 min | inhibition | 45%
NC(=O)C1CCCN1C(=O)Cc1ccc(N(CCCO)Cc2cnc3nc(N)nc(N)c3n2)cc1 (centres unmarked) | enzyme activity, inhibitor, luciferase |  | 10 µM | inhibition | -13.9%
Cc1cccc(F)c1N1CCC(N2Cc3cn(CC(C)(F)F)nc3N(Cc3ccccc3C(F)(F)F)C2=O)CC1 | enzyme activity, inhibitor | human, liver microsomes |  | IC50 | > 10 µM
CN(Cc1cnc2nc(N)nc(N)c2n1)c1ccc(C(=O)N2CCCCC2)cc1 | enzyme activity, inhibitor, luciferase |  | 10 µM | inhibition | -23.3%
C=CC(=O)Nc1cc(Nc2nccc(Nc3cc(Cl)c(F)cc3C(C)(C)O)n2)c(OC)cc1N1CC[C@@H](N(C)C)C1 | enzyme activity, inhibitor | human, liver microsomes | 10 µM | inhibition | < 20%
NC(=O)C1CCN(C(=O)Cc2ccc(N(CCCO)Cc3cnc4nc(N)nc(N)c4n3)cc2)CC1 | enzyme activity, inhibitor, luciferase |  | 10 µM | inhibition | -15.4%
Cc1nc2c([nH]1)c(=O)n(C)c(=O)n2Cc1ccco1 | enzyme activity, inhibitor | human, liver microsomes | 40 µM | inhibition | -35%
